Results reported in publication PMC3248652 (International Journal of Biological Sciences, 2011).
“Also recorded” adds a separate entry of the source. Like-named read-outs stand apart in the source and are kept apart here. Non-standard residues stand in square brackets, D forms with d.

Tests used:
glioma cell invasion = conditions: ref [6]; cited from earlier work
breast carcinoma = conditions: ref [20]; cited from earlier work
pancreatic carcinoma = conditions: ref [21]; cited from earlier work
CXCR4 [1] = conditions: ref [15]; cited from earlier work
[2] = system: ERK activation (activated human T cells); assay: CXCL12-induced ERK phosphorylation; format: cell-based
Summary of the method: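 About 10 million activated T cells per 0.5 ml per treatment, pretreated with test compound (20µM) for 30 min at 37°C. CXCL12 was then added to 10nM final. Cells were washed, harvested and lysed in RIPA buffer with protease and phosphatase inhibitors at 1, 3 and 10 min. Protein was measured by Bradford. 30μg lysate was run on 4-20% SDS-PAGE, blotted to nitrocellulose, and phospho-ERK detected by ECL.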

[3] = ref [22]; cited from earlier work
[4] = system: CXCR4 mediated HIV viral entry; conditions: ref [19]; cited from earlier work
GHS-R = conditions: cited from earlier work
[5] = system: CXCR4 (GHOST-CXCR4 cells); assay: Fluorokine; format: binding
HIV1-IIIB (CXCR4 tropic) = assay: HIV1-IIIB propagation in activated PBMCs; format: cell-based, HIV-1; conditions: activated human PBMCs
Summary of the method: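 PBMCs were activated 3 days with PHA 5μg/ml and IL-2 10 units/ml, then washed into cRPMI at 10^6/ml. Cells were pretreated 30 min at 37°C with the test compound and infected with HIV1-IIIB (10ng/ml p24) for 3 h. Cells were washed, replated at 500,000/ml in triplicate, and compound re-added. Supernatant p24 was measured by ELISA on days 3, 6 and 9 and expressed as % of virus-only control. Three donors were used.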

CXCR4 [6] = assay: CXCR4 binding and activity, overall statement; format: cell-based, human; conditions: T cells and PBMCs; summary statement
obese mice = conditions: ref [24], cited from earlier work
[7] = system: CXCR4 (primary human T cells); assay: CXCL12-induced intracellular calcium mobilization in primary human T cells; format: cell-based; conditions: Fura-2AM, CXCL12 10nM
Summary of the method: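 Human T cells were enriched from Ficoll-isolated PBMCs on T-cell enrichment columns, loaded with Fura-2-AM, and washed. They were then pretreated 20 min with the test compound at various concentrations. CXCL12 was added to 10nM final. Ca++ release was monitored in a luminescence spectrometer (ex 340 and 380 nm, em 510 nm) and expressed as the 340/380 ratio. At least three experiments were run.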

[8] = system: CXCR4 (primary human T cells); assay: CXCL12-induced T cell Transwell chemotaxis; format: cell-based; conditions: CXCL12 10nM, 5 h 37°C, mean ±SEM of three experiments
[9] = obese mice, repeated administration

c1cc(CN2CCCNCCNCCCNCC2)ccc1CN1CCCNCCNCCCNCC1 [AMD3100]
effect on glioma cell invasion (glioma cell invasion): blocks glioma cell invasion | effect on metastasis of breast carcinoma (breast carcinoma): blocks | effect on metastasis of pancreatic carcinoma (pancreatic carcinoma): blocks | CXCR4 blocking (CXCR4 [1]): potent CXCR4 [15] blocking agent | block of ERK activation after CXCL12 treatment ([2]; activated human T cells, 10^-6M AMD3100, data not shown): 80% | effect on allergy and collagen induced arthritis [3]: decreases allergy and collagen induced arthritis | effect on CXCR4 mediated HIV viral entry [4]: block CXCR4 mediated HIV viral entry

H-H[dW]AW[dF]K-NH2 [GHRP-6]
activity at GHS-R (GHS-R; ref [9]): GHS-R agonist

H-H[dW][dK]W[dF]K-NH2 [DLS]
effect on chemokine ligand binding ([5]; 1/4/16 μg DLS, 30 min 37°C, flow cytometry MFI): blocks chemokine ligand binding to receptor-positive cells | amount required for the observed inhibition of CXCL12 binding ([5]; GHOST-CXCR4 cells, flow cytometry, AMD3100 data not shown): microgram quantities | effect on CXCR4-mediated HIV-1 entry and propagation (HIV1-IIIB (CXCR4 tropic)): partially blocks CXCR4-mediated HIV-1 entry and propagation | effect on CXCL12 binding and activity through CXCR4 (CXCR4 [6]): block CXCL12 binding and activity through CXCR4; also recorded: modestly inhibit the binding and activity of CXCR4 receptor in human T cells | body weight (obese mice; [9]): reduce body weight in obese mice | glycemic control and insulin resistance (obese mice; [9]): improve their glycemic control and insulin resistance | muscle mass (obese mice; obese mice): without affecting the muscle mass | size of abdominal fat pads (obese mice; obese mice): reduced the size of abdominal fat pads | adverse side effects (obese mice; rodent models): without any adverse side effects | activity at GHS-R (GHS-R; ref [8], [9]): selective GHS-R antagonist | effect on CXCL12-induced calcium flux [7]: markedly inhibited in a dose dependent fashion; also recorded: partially inhibits CXCL12-induced Ca++ release; also recorded: modest inhibition of calcium mobilization | effect on CXCL12-induced T cell migration [8]: marked dose dependent inhibition; also recorded: inhibits CXCL12 induced activated T cell chemotaxis | effect on ERK activation in response to CXCL12 ([2]; DLS 20μM, 30 min 37°C, CXCL12 10nM, Western blot): very modestly blocks ERK activation
